High-throughput results from PubChem BioAssay.
Shown are actives, neighbours in structure and some others; about 3.4% of the full set was active somewhere.
Wee1 stabilizer – human Wee1 degradation inhibition, primary screen; HeLa Luc-Wee1K328M stability, luciferase luminescence; 100% = proteasome inhibitor MG132 effect; AID 1321; hit rate 1.2% among 220,000; reporter increase, % at 5 µM; P30291;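 active = activation above the mean of all tested compounds plus 3 SD, set per screening run, cut at about 8.8% in these data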;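 also: cells exposed to compound for 20 h before luminescence read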
Target sequence (P30291 whole entry K328M): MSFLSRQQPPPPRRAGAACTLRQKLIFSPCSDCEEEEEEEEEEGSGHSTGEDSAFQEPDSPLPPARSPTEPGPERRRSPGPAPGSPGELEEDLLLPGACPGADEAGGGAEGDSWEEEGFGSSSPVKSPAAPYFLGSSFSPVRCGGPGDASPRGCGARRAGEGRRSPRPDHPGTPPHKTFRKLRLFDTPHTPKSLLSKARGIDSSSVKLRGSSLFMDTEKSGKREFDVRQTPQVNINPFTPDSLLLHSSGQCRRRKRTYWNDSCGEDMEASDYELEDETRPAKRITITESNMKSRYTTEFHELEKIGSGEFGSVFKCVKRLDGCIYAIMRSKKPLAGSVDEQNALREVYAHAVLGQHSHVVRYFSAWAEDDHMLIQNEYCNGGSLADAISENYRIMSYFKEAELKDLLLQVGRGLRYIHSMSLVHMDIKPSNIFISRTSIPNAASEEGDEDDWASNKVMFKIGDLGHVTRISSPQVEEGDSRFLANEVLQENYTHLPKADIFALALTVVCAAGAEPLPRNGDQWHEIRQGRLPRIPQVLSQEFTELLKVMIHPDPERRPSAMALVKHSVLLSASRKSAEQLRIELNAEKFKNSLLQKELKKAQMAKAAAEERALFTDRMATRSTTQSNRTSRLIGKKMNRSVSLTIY
Runt-CBFb FRET – Runt domain-CBFb interaction inhibition; hit rate 0.46% among 220,000; Cerulean-Runt/Venus-CBFb FRET ratio 530/480, 1 h; inhibition, % at 20 µM; Q01196+Q13951;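 active = inhibition over about 50% at 20 µM in the single-dose screen, limit read from the data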
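test system = Cerulean-tagged RUNX1 Runt domain (FRET donor) fusion protein | reagent = Venus-CBFb binding partner, 100 nM | incubation = protein complex preformed 1 h, compound exposure 1 h, room temperature, dark | detection = FRET fluorescence | read-out basis = loss of energy transfer signal | controls = 5 µM unlabeled CBFb as full-inhibition high control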
Runt-SMMHC FRET – Runt domain-CBFb-SMMHC interaction inhibition; Cerulean-Runt/Venus-CBFb-SMMHC FRET ratio 530/480, 1 h; inhibition, % at 20 µM; Q01196+Q13951; hit rate 0.74% among 220,000; AID 1434;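 active = mean inhibition across duplicate retests at 20 µM reaching about 50%, limit read from the data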;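 also: inhibitors lower the FRET ratio by blocking Runt binding to CBFb-SMMHC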
HMGR II inh – E. faecalis class II HMG-CoA reductase inhibition | inhibition, % at 10 µM | purified E. faecalis HMGR, NADPH absorbance 340 nm kinetic | hit rate 0.41% among 190,000;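 active = inhibition above a set limit, the median over all tested compounds plus 3 SD, cut at about 9.5% in these data; inconclusive = no clear call, values can overlap the other calls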;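 also: enzyme runs in reverse so mevalonate oxidation gives rising NADPH absorbance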
RanGTP-Impb inh – inhibitors of RanGTP-importin-beta interaction, primary screen, biochemical, FRET, CFP-Ran, YFP-importin-beta, homogeneous; inhibition, % (concentration not given with the values); AID 2216; hit rate 1.1% among 300,000; cell-free CFP-Ran/YFP-importin-beta FRET ratio;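 active = more than half of the replicate wells show a fall in the fluorescence ratio signal beyond about 16%, limit read from the data, passing the limit was not always enough; inconclusive = exactly half of the replicate wells pass the set limit; inactive = fewer than half of replicates pass the limit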
PHOSPHO1 inh – PHOSPHO1 (human) inhibition | Q8TCT1 | recombinant PHOSPHO1, absorbance phosphatase assay | inhibition, % at 13.3 µM | hit rate 1.1% among 290,000; in the data active = inhibition above about 60%
Hits are given with their value; i = inactive; ? = inconclusive; nt = no result given.

SMILES	Wee1 stabilizer	Runt-CBFb FRET	Runt-SMMHC FRET	HMGR II inh	RanGTP-Impb inh	PHOSPHO1 inh
COCCCNC(=S)N/N=C/c1ccc2c(c1)OCO2	i	i	i	nt	i	i
COc1ccc(CCN2CC(C(=O)N(C)CC(=O)Nc3cccc(F)c3)CC2=O)cc1OC (stereo unspecified)	nt	nt	nt	nt	i	i
Cn1cccc1C(=O)OCc1csc(-c2ccccc2)n1	i	i	i	i	i	100
COc1ccccc1NC(=O)CNC(=O)c1ccccc1C	i	i	i	i	24	i
COc1cc(C(=O)NNC(=S)NC(=O)c2ccc(Cl)cc2)cc(OC)c1OC	i	i	i	i	i	69
COc1cc(C2N(Cc3ccccc3)CCN2Cc2ccccc2)ccc1OC(C)=O	nt	nt	nt	nt	i	i
CC1(C)CC(=O)C2=C(C1)N(CCN1CCOCC1)C1=C(C(=O)CC(C)(C)C1)C2c1cccc(F)c1	i	63	78	i	130	i
COc1ccc(N2C(=O)C3C4C=CC(CC4)C3C2=O)c([N+](=O)[O-])c1 (stereo unspecified)	i	i	i	i	i	i
COc1ccc(Br)c(C(=O)N2CCN(S(=O)(=O)/C=C/c3ccccc3)CC2)c1	i	i	i	i	i	i
CN1CCN(c2nc(-c3ccccc3)c3cc(Cl)ccc3n2)CC1	i	i	57	i	?	i
Cc1ccccc1-n1nc2c(c1NC(=O)C1CCCC1)CS(=O)(=O)C2	nt	nt	nt	nt	i	i
Clc1ccc(-c2c[n+](Cc3cccc(Cl)c3)c3n2CCC3)cc1	i	i	i	i	i	i
N#CC1=C(N)Oc2cc(O)c(Cl)cc2C1c1cccnc1 (stereo unspecified)	nt	nt	nt	nt	52	i
CCCNC(=O)c1c(N)n(-c2cccc(OC)c2)c2nc3ccccc3nc12	i	62	i	i	80	i
CC(OC(=O)c1ccccc1NS(=O)(=O)c1cccc(N)c1)C(=O)N(C)Cc1ccccc1 (stereo unspecified)	i	i	i	i	i	i
NC(=O)COc1ccc2cc(-c3ccccc3)c(=O)oc2c1	nt	nt	nt	nt	i	i
COCCNC(=O)c1ccccc1NC(=O)c1ccccc1N(C)S(=O)(=O)c1ccc(C)cc1	i	i	i	i	i	i
COc1ccc(-c2ccc(CCC(=O)O)n2CC(C)C)cc1	i	i	51.2	i	i	i
c1csc(-c2nnsc2-c2nc3ccccc3[nH]2)c1	i	i	i	i	i	96
CN1c2ccsc2C(O)=C(C(=O)Nc2ccccc2)S1(=O)=O	i	i	i	i	i	i
COc1ccc(OCC(=O)Nc2cccc(-c3nc4ccccc4[nH]3)c2)cc1	i	i	i	i	31	i
COc1ccc(-c2cc(Cl)cc3c(=O)c4ccccc4n(C)c23)cc1F	nt	nt	nt	nt	112	i
CC(C)[C@H](NC(=O)c1c(F)cccc1F)C(=O)OCC(=O)NC(=O)NC1CCCC1	nt	nt	nt	nt	i	i
CCC(C)n1c(=N)c(C#N)cc2c(=O)n3ccccc3nc21 (stereo unspecified)	i	92.5	95.4	i	177.4	i
Cc1cc(C)nc(SCC(=O)c2ccc(F)cc2)n1	nt	nt	nt	nt	i	i
SMILES	Wee1 stabilizer	Runt-CBFb FRET	Runt-SMMHC FRET	HMGR II inh	RanGTP-Impb inh	PHOSPHO1 inh
CC(C)(C)c1cc(CP(=O)(c2ccccc2)c2ccccc2)cc(C(C)(C)C)c1O	nt	nt	nt	nt	i	i
CC(C)CNC(=S)N(CCCO)Cc1cc2cc3c(cc2[nH]c1=O)OCCO3	nt	nt	nt	nt	31	i
O=C(CS(=O)(=O)Cc1ccccc1)NCc1ccco1	i	i	i	9.8	i	i
CC(C)Oc1ccc(C(=O)/C(=C\c2cccs2)c2nc3ccccc3o2)cc1	i	i	i	i	i	i
COCCNC(=O)/C(C#N)=C/c1cc(Br)c(O)c(OC)c1	i	i	i	i	i	i
S=c1[nH]ncn1/N=C/c1ccc(N2CCOCC2)cc1	i	i	i	i	i	87.9
O=C1c2cccnc2C(=O)N1Cc1ccc(S(=O)(=O)N2CCN(c3ccc(Cl)cc3)CC2)cc1	nt	nt	nt	nt	i	i
CCOC(=O)CNC(=O)C1CCCc2c1[nH]c1ccc(Cl)cc21 (stereo unspecified)	10	i	i	i	i	i
CC(=O)N(/N=C1\Sc2ccccc2C1=O)c1ccc(C)cc1C	i	i	i	i	i	94
CCC(C(=O)NC1CCCCC1)N(Cc1cccs1)C(=O)c1snc(C(N)=O)c1N (stereo unspecified)	9.8	i	i	i	i	i
CC1CCCC(NC(=O)c2ccc3c(c2)NC(=O)CS3)C1C (stereo unspecified)	nt	nt	nt	nt	i	i
COc1ccccc1NC(=O)c1ccc2c(c1)N(CC#N)C(=O)C(C)(C)O2	nt	nt	nt	nt	?	i
Cn1c(-c2cc3ccc(OC(=O)C(C)(C)C)cc3oc2=O)nc2ccccc21	i	i	i	i	150	i
Cc1ccc2c(c1)N(C(=O)CCC(=O)NCc1ccccn1)CC(C)O2 (stereo unspecified)	nt	nt	nt	nt	i	i
CNC(=O)/C(C#N)=C/c1cn(CC(=O)NCc2ccco2)c2ccccc12	i	i	i	i	i	i
CCN(CC)C(=O)c1cnn(-c2ccccc2)c1NC(=O)c1cccs1	i	i	i	9.6	i	i
COc1ccc(Nc2cc(Cl)nc(N)n2)cc1	i	i	i	11	i	i
CC1CCCC(NC(=O)COC(=O)Cc2cn3ccsc3n2)C1C (stereo unspecified)	i	i	i	i	nt	96
COC(=O)C1=CN(Cc2ccc(OC)c(OC)c2)C=C(C(=O)OC)C1c1cccc(OC)c1OC	nt	nt	nt	nt	73	i
c1cncc(-c2nn3c(Cn4cnc5ccccc54)nnc3s2)c1	i	i	i	i	i	69.2
Cc1nnc(SCC(=O)N2CCCC2)n(N)c1=O	i	i	i	10	i	i
CCOc1ccc(NS(=O)(=O)c2ccc3[nH]cc(C(=O)N(CC)CC)c(=O)c3c2)cc1	17	nt	i	i	nt	i
COc1ccc(C=Nc2cccnc2N)cc1	nt	nt	nt	nt	25.1	i
CC(=O)Nc1sc2c(c1C#N)CCN(Cc1ccccc1)C2	nt	nt	nt	nt	75	i
CC1CCN(S(=O)(=O)c2ccc3c(c2)N(CC(=O)NCCCN2CC(C)CC(C)C2)C(=O)CS3)CC1 (stereo unspecified)	nt	nt	nt	nt	i	i
SMILES	Wee1 stabilizer	Runt-CBFb FRET	Runt-SMMHC FRET	HMGR II inh	RanGTP-Impb inh	PHOSPHO1 inh
COc1cc(/C=C(\C#N)C(=O)Nc2cccc3ncccc23)ccc1O	i	84	92	i	63	i
COc1ccc(N2CCN(C(=O)CCS(=O)(=O)c3ccc4c(c3)NC(=O)CO4)CC2)cc1	nt	nt	nt	nt	i	i
COc1cc(/C=C2\S/C(=N/S(=O)(=O)Cc3ccccc3)NC2=O)c([N+](=O)[O-])cc1OC	i	i	i	nt	i	i
Cc1sc2ncnc(NCc3cccs3)c2c1C	i	i	i	i	i	i
CCN(CC)c1ccc(NC(=O)COC(=O)CCC(=O)c2ccc(F)cc2)cc1	i	i	i	i	i	85
Cc1ccc(NC(=S)N2CCC(c3ccccc3)C2)c(Cl)c1 (stereo unspecified)	i	i	i	i	i	i
O=C(N/N=C/c1c[nH]c2ccccc12)C1CC(=O)N(c2ccccc2)C1 (stereo unspecified)	i	i	i	i	i	73
CC(C)Cc1nnc(NC(=O)CCC(=O)NC2CCCC2)s1	nt	nt	nt	nt	i	i
Cc1ccc(NC(=O)c2cccnc2)cc1C	nt	nt	nt	nt	i	i
